The source made the active and inactive calls. The rule behind the calls is not given here.
Tests used:
[1] = target: T1, Matrix metalloproteinase-9 (Homo sapiens, UniProt P14780); experiment: Inhibition of MMP9 in human A549 cells assessed as decrease in gelatin digestion incubated for 24 hrs by coomassie brilliant blue staining-based zymographic assay; type: cell-based
Outline: (§1)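 A549 cells treated 24 h at 1, 5, 10 µM; culture supernatants electrophoresed on gelatin-containing SDS-PAGE, gels washed three times in 0.25% triton, then incubated 48 h at 37°C in 50 mM Tris-HCl pH 7.5 with 0.15 M NaCl, 5 mM CaCl2, 0.05% NaN3 to reveal gelatinolytic activity.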

[2] = test system: A549; experiment: Down regulation of MMP9 expression in human A549 cells incubated for 24 hrs by Western blot analysis; type: functional, cell-based
Outline: (§2)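 A549 cells treated 24 h at 1, 5 and 10 µM; lysates run on SDS-PAGE, transferred to PVDF, blocked in 10% dry milk/TBST, probed with rabbit anti-MMP-2, anti-MMP-9 or anti-GAPDH, then secondary antibodies and imaged.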

[3] = target: T2, 72 kDa type IV collagenase (Homo sapiens, UniProt P08253); experiment: Inhibition of recombinant human MMP2 at 10 uM using thiopeptide as substrate preincubated for 30 mins followed by substrate addition and measured every min for 20 mins by colorimetric assay relative to control
Outline: (§3)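 Colorimetric kit assay: human recombinant enzyme plus inhibitor in assay buffer for 30 min at 37 °C, then chromogenic MMP substrate added; A412 recorded each minute over 20 min. Enzyme-free blanks and inhibitor-free controls included.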
Target sequence in this assay (P08253 110-660 limits assumed): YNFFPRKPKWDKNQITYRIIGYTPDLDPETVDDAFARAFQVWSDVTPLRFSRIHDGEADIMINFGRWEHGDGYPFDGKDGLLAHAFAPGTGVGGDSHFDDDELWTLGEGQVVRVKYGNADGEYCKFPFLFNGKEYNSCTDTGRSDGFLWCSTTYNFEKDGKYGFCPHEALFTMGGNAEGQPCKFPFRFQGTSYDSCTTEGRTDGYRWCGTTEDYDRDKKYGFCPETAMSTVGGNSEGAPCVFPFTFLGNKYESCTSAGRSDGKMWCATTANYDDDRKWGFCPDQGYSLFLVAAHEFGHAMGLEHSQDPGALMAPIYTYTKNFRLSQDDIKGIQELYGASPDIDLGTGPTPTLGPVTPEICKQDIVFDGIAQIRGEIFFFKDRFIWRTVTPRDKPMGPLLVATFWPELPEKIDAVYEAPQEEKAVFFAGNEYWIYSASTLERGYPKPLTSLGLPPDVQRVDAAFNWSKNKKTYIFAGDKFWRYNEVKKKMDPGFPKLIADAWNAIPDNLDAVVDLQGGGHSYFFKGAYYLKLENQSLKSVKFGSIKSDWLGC

[4] = test system: K562; experiment: Antiproliferative activity against human K562 cells assessed as reduction in cell viability incubated for 48 hrs by MTT assay; type: functional, cell-based; settings: K562, 48 h
Outline: (§4)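 Cells grown in RPMI1640 with 10% FBS at 37°C, 5% CO2; seeded at 4000-5000 cells/well for 8 h, then exposed to a range of compound concentrations for 48 h. MTT added for 4 h, formazan dissolved in DMSO, absorbance at 570 nm; IC50 calculated from inhibition ratios.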

[5] = test system: A549; experiment: Induction of apoptosis in human A549 cells assessed as viable cells at 5 uM incubated for 48 hrs by annexin V FITC and propidium iodide based flow cytometry (reference value: 94.7 %); type: functional; settings: A549, 48 h, read-out: Activity
Outline: (§5)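 A549 cells (1×10^5 cells/mL) treated 48 h at 0, 1, 5 or 10 µM; harvested, washed in cold PBS, resuspended in binding buffer with annexin V-FITC and PI, 15 min at room temperature in the dark, then analysed by flow cytometry.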

[6] = target: T2, 72 kDa type IV collagenase; experiment: Inhibition of MMP2 in human A549 cells assessed as decrease in gelatin digestion incubated for 24 hrs by coomassie brilliant blue staining-based zymographic assay; type: cell-based; outline: as §1
Target sequence in this assay (P08253 110-660 limits assumed): as above

[7] = test system: HUVEC; experiment: Antiangiogenic activity in HUVEC assessed as inhibition of tuber formation at 10 uM incubated for 24 hrs by matrigel-based inverted microscopy; type: functional, cell-based; settings: Homo sapiens
Outline: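 HUVEC treated with compound for 24 h in serum-free RPMI1640, harvested and layered onto undiluted matrigel polymerized 2 h at 37°C; after 6 h cell organization examined by inverted microscope, with mesh number counted as the angiogenesis read-out. Tested at 10 µM.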

[8] = test system: A549; experiment: Induction of apoptosis in human A549 cells assessed as early apoptotic cells at 10 uM incubated for 48 hrs by annexin V FITC and propidium iodide based flow cytometry (reference value: 2.15 %); type: functional; outline: as §5
[9] = test system: KG-1; experiment: Antiproliferative activity against human KG1 cells assessed as reduction in cell viability incubated for 48 hrs by MTT assay; type: functional, cell-based; settings: KG-1, 48 h; outline: as §4
[10] = test system: A549; experiment: Induction of apoptosis in human A549 cells assessed as late apoptotic cells at 10 uM incubated for 48 hrs by annexin V FITC and propidium iodide based flow cytometry (reference value: 3.11 %); type: functional; outline: as §5
[11] = test system: A549; experiment: Induction of apoptosis in human A549 cells assessed as late apoptotic cells at 5 uM incubated for 48 hrs by annexin V FITC and propidium iodide based flow cytometry (reference value: 3.11 %); type: functional; outline: as §5
[12] = test system: A549; experiment: Induction of apoptosis in human A549 cells assessed as early apoptotic cells at 1 uM incubated for 48 hrs by annexin V FITC and propidium iodide based flow cytometry (reference value: 2.15 %); type: functional; outline: as §5
[13] = test system: A549; experiment: Induction of apoptosis in human A549 cells assessed as viable cells at 1 uM incubated for 48 hrs by annexin V FITC and propidium iodide based flow cytometry (reference value: 94.7 %); type: functional; settings: A549, 48 h, read-out: Activity; outline: as §5
[14] = target: T1, Matrix metalloproteinase-9; experiment: Inhibition of recombinant human MMP9 at 10 uM using thiopeptide as substrate preincubated for 30 mins followed by substrate addition and measured every min for 20 mins by colorimetric assay relative to control; outline: as §3
[15] = test system: HL-60; experiment: Antiproliferative activity against human HL60 cells assessed as reduction in cell viability incubated for 48 hrs by MTT assay; type: functional, cell-based; settings: HL-60, 48 h; outline: as §4
[16] = test system: A549; experiment: Induction of apoptosis in human A549 cells assessed as necrotic cells at 5 uM incubated for 48 hrs by annexin V FITC and propidium iodide based flow cytometry (reference value: 0.02 %); type: functional; outline: as §5
[17] = target: T1, Matrix metalloproteinase-9; experiment: Inhibition of recombinant human MMP9 using thiopeptide as substrate preincubated for 30 mins followed by substrate addition and measured every min for 20 mins by colorimetric assay
[18] = test system: A549; experiment: Induction of apoptosis in human A549 cells assessed as viable cells at 10 uM incubated for 48 hrs by annexin V FITC and propidium iodide based flow cytometry (reference value: 94.7 %); type: functional; settings: A549, 48 h, read-out: Activity; outline: as §5
[19] = test system: A549; experiment: Induction of apoptosis in human A549 cells assessed as necrotic cells at 10 uM incubated for 48 hrs by annexin V FITC and propidium iodide based flow cytometry (reference value: 0.02 %); type: functional; outline: as §5
[20] = target: T2, 72 kDa type IV collagenase; experiment: Inhibition of recombinant human MMP2 using thiopeptide as substrate preincubated for 30 mins followed by substrate addition and measured every mins for 20 min by colorimetric assay
Target sequence in this assay (P08253 whole entry): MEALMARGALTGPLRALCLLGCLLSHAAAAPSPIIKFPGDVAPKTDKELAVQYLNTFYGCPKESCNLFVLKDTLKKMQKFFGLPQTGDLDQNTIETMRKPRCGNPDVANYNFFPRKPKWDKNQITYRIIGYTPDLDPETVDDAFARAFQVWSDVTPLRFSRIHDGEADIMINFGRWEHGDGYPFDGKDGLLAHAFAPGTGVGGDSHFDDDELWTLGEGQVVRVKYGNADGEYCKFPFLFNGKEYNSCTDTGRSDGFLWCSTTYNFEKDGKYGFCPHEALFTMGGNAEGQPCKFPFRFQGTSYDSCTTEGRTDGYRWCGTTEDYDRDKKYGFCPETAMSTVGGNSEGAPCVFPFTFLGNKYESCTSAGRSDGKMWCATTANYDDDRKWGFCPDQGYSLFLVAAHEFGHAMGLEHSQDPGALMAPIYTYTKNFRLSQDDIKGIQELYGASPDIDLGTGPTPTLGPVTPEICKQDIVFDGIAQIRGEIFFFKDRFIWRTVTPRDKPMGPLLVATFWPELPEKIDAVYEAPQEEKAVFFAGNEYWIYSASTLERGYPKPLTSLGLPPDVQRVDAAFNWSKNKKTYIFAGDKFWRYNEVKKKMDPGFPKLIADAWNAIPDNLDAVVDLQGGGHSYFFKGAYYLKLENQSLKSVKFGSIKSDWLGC

[21] = test system: A549; experiment: Induction of apoptosis in human A549 cells assessed as late apoptotic cells at 1 uM incubated for 48 hrs by annexin V FITC and propidium iodide based flow cytometry (reference value: 3.11 %); type: functional; outline: as §5
[22] = test system: MCF7; experiment: Antiproliferative activity against human MCF7 cells assessed as reduction in cell viability incubated for 48 hrs by MTT assay; type: functional, cell-based; settings: MCF7, 48 h; outline: as §4
[23] = test system: A549; experiment: Inhibition of cell invasion in human A549 cells incubated for 24 hrs by crystal violet staining based matrigel migration assay; type: functional
Outline: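 As the migration setup but membrane precoated with matrigel (1:10 diluted) for 2 h at 37°C: A549 pretreated 24 h at 1, 5, 10 µM, 30,000 cells in serum-free medium above, 10% FBS below, 24 h, then fixing, 0.1% crystal violet staining and counting. Three repeats, mean ± SEM.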

[24] = test system: HUVEC; experiment: Cytotoxicity against HUVEC assessed as reduction in cell viability incubated for 48 hrs by MTT assay; type: cell-based; settings: Homo sapiens; outline: as §4
[25] = test system: A549; experiment: Inhibition of cell migration in human A549 cells at 1 to 10 uM incubated for 24 hrs by crystal violet staining based transwell migration assay; type: functional
Outline: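 A549 cells pretreated 24 h with compound (1, 5, 10 µM), harvested into serum-free RPMI1640; 30,000 cells placed in upper transwell chamber, lower chamber RPMI1640 + 10% FBS as chemoattractant. Migration 24 h at 37°C, 5% CO2; cells fixed MeOH/acetic acid (3:1), upper side wiped, underside stained 0.1% crystal violet and counted. Three repeats, mean ± SEM.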

[26] = test system: A549; experiment: Antiproliferative activity against human A549 cells assessed as reduction in cell viability incubated for 48 hrs by MTT assay; type: functional, cell-based; settings: A549, 48 h; outline: as §4
[27] = test system: A549; experiment: Induction of apoptosis in human A549 cells assessed as early apoptotic cells at 5 uM incubated for 48 hrs by annexin V FITC and propidium iodide based flow cytometry (reference value: 2.15 %); type: functional; outline: as §5
[28] = test system: A549; experiment: Down regulation of MMP2 expression in human A549 cells incubated for 24 hrs by Western blot analysis; type: functional, cell-based; outline: as §2
[29] = test system: A549; experiment: Induction of apoptosis in human A549 cells assessed as necrotic cells at 1 uM incubated for 48 hrs by annexin V FITC and propidium iodide based flow cytometry (reference value: 0.02 %); type: functional; outline: as §5
[30] = test system: PC-3; experiment: Antiproliferative activity against human PC3 cells assessed as reduction in cell viability incubated for 48 hrs by MTT assay; type: functional, cell-based; settings: PC-3, 48 h; outline: as §4
[31] = target: T1, Matrix metalloproteinase-9; experiment: Inhibition of recombinant human MMP9 at 50 uM using thiopeptide as substrate preincubated for 30 mins followed by substrate addition and measured every min for 20 mins by colorimetric assay relative to control
[32] = target: MMP-2/MMP-9 (Homo sapiens) (UniProt P08253+P14780); experiment: Selectivity ratio of IC50 for inhibition of recombinant human MMP9 to IC50 for inhibition of recombinant human MMP2
[33] = target: T1, Matrix metalloproteinase-9; experiment: Inhibition of recombinant human MMP9 at 25 uM using thiopeptide as substrate preincubated for 30 mins followed by substrate addition and measured every min for 20 mins by colorimetric assay relative to control

T1 sequence (P14780 whole entry): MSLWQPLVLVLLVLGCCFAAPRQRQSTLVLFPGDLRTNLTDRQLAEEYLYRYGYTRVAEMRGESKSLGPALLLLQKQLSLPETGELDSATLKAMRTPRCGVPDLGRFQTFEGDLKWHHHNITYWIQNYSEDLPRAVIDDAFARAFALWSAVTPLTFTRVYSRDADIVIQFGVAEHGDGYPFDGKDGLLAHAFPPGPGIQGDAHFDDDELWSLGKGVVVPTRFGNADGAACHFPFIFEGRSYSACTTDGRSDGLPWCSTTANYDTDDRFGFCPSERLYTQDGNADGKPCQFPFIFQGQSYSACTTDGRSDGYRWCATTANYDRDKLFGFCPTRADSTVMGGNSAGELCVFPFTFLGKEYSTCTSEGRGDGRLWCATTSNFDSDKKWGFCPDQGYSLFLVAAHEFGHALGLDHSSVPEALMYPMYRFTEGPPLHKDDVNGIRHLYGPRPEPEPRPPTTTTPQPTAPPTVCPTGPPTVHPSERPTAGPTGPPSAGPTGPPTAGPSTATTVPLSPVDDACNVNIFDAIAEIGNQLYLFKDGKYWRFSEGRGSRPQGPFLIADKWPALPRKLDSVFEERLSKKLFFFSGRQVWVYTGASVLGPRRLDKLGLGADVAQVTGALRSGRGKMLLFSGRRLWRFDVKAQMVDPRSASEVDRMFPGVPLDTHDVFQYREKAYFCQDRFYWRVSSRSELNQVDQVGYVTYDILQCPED

inhibition [3] [%]	IC50 [4] [µM]	inhibition [14] [%]	IC50 [15] [µM]	IC50 [17] [µM]	IC50 [20] [µM]	IC50 [22] [µM]	SMILES	viability at 5 µM [5] [%]	inhibition [7]	Activity [8] [%]	IC50 [9] [µM]	Activity [10] [%]	Activity [11] [%]	Activity [12] [%]	viability at 1 µM [13] [%]	Activity [16] [%]	viability at 10 µM [18] [%]	Activity [19] [%]	Activity [21] [%]	IC50 [24] [µM]	other results
68.8	1.8	100	4	1.3	0.81	7.8	Cc1[nH]c2ccccc2c1CCNC(=O)CCCNCc1cc(Cl)c2cccnc2c1O	64.4	Active	32.5	0.69	4.97	6.17	16	74.9	0.027	62.5	0.46	9.15	> 50	inhibition [1]: Dose-dependent effect; Activity [2]: Dose-dependent effect; inhibition [6]: Dose-dependent effect; inhibition [23]: Dose-dependent effect; inhibition [25]: Active; IC50 [26]: 6.4 µM; Activity [27]: 29.4%; Activity [28]: Dose-dependent effect; Activity [29]: 0%; IC50 [30]: 22 µM
59.5	–	35.3	–	> 10	6.2	–	CN(CCCCCC(=O)Nc1ccc(O)c2ncccc12)c1ccccc1	–	–	–	–	–	–	–	–	–	–	–	–	–	inhibition [31]: 26%; Ratio IC50 [32]: > 7; inhibition [33]: 22%
–	3.6	–	4.6	11	8.8	42	O=S(=O)(Nc1ccc(O)c2ncccc12)c1ccc(F)cc1	74.6	Active	20.2	4.6	6.57	5.49	14.4	79.5	0.017	73.1	0.11	6.11	> 50	inhibition [25]: Active; IC50 [26]: 51 µM; Activity [27]: 19.8%; Activity [29]: 0.032%; IC50 [30]: 18 µM

— ChEMBL document CHEMBL4406825, “Design, synthesis and preliminary bioactivity evaluations of 8-hydroxyquinoline derivatives as matrix metalloproteinase (MMP) inhibitors” (Eur J Med Chem, 2019)
